Source: PubChem BioAssay (The Scripps Research Institute Molecular Screening Center)
Hits are enriched below; roughly 1.2% of the tested compounds scored in any of these assays.
IDE inh = human IDE inhibitors in live cells, primary screen, fluorescence polarization, HEK cells, FAbetaB substrate; Insulin-degrading enzyme (Homo sapiens), P14735; FAbetaB cleavage; inhibition, % at 5.59 µM; 0.41% of 320,000 active;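 active = percent inhibition above the average of all tested compounds plus 3 SD, set per screening campaign, cut at about 16% in these data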;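 also: IDE supplied by intact live HEK cells; FP after avidin binding of uncleaved biotin substrate so inhibition keeps polarization high; 0% = DMSO wells and 100% = 60 µM reference IDE inhibitor Ii1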
proCasp3 act = activators of human procaspase-3 D3A mutant, primary screen, biochemical, absorbance, PC-3 D3A mutant, single concentration. Caspase-3 (Homo sapiens), P42574. recombinant procaspase-3 D3A, Ac-DEVD-pNA absorbance 405 nm. activation, % at 8.5 µM. 0.11% of 330,000 active;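 active = activation above the mean of all tested compounds plus 3 SD, cut at about 21% in these data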;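 also: 0% = DMSO alone and 100% = DMSO wells spiked with extra 5 µM PC-3 D3A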
Target sequence (P42574 whole entry D9A/D28A/D175A): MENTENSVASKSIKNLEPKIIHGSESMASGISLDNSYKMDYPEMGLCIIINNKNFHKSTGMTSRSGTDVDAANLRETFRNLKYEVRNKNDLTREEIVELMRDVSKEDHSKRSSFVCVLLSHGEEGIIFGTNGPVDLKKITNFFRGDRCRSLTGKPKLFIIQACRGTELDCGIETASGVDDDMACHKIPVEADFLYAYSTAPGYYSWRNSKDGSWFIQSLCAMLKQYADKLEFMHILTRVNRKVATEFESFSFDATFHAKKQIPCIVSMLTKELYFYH
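Assay system – Procaspase-3 D3A mutant, all three cleavage aspartates alanine · Controls – DMSO-only low control, 5 µM PC-3 D3A high control · Schedule – 1 h compound preincubation, 2 h substrate hydrolysis at 25 °C · Signal – 405 nm absorbance of p-nitroaniline, reads at 0 and 120 min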
TPT1 inhibitor = Candida albicans TPT1 enzyme inhibitors, primary screen, biochemical, fluorescence polarization; 0.81% of 300,000 active; recombinant caTPT1, FP RNA substrate dephosphorylation; inhibition, % at 5 µM; AID 1962, 2009; tRNA 2'-phosphotransferase TPT1 (Candida albicans SC5314);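 active = inhibition above the mean of all tested compounds plus 3 SD, set per screening campaign, cut at about 24% in these data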;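 also: plate controls were DMSO alone for no effect and ferristatin control at 100 nM for full effect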
IDE cell activ = human IDE activators in live cells, primary screen, fluorescence polarization, HEK cells, FAbeta-B substrate | FAbeta-B cleavage; 0% vehicle, 100% cell-free pure enzyme wells | 0.073% of 340,000 active | Insulin-degrading enzyme (Homo sapiens), P14735 | activation, % at 5.96 µM | AID 493087, 2011;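 active = activation above the mean of all tested compounds plus 3 SD, set per screening campaign, cut at about 17% in these data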
procasp7 counter = procaspase-7 activators, primary screen, counter-screen for procaspase-3 activator project, biochemical, absorbance, HTS, human | Caspase-7 (Homo sapiens), P55210 | recombinant procaspase-7, Ac-DEVD-pNA absorbance 405 nm; D23A/D198A/D206A triple mutant, cannot self-cleave; scale: DMSO 0, 5 µM enzyme 100 | activation, % at 8.5 µM | 0.093% of 330,000 active | AID 463210, 2010;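 active = percent activation above the screen-wide mean plus 3 SD, cut at about 25% in these data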
Target sequence (P55210 whole entry D23A/D198A/D206A): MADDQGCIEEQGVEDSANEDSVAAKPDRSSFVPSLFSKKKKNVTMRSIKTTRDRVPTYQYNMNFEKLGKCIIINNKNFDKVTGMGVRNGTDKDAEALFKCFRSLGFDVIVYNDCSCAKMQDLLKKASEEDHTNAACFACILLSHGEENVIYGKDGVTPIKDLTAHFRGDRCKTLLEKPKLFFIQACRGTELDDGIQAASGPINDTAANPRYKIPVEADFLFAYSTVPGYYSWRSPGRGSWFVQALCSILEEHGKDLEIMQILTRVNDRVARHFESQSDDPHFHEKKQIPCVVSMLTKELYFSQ
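Test system: Procaspase-7 triple mutant (PC-7 D3A). Also added: Ac-DEVD-pNA substrate, 400 µM as added. Schedule: 1 h enzyme–compound preincubation and 2 h substrate reaction, both 25 °C. Signal: p-Nitroaniline absorbance at 405 nm, read at 0 and 120 min. Control set: low DMSO alone, high DMSO plus 5 µM PC-7.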
caTPT1 confirm = Candida albicans TPT1 inhibitors, confirmation, biochemical, fluorescence polarization, triplicate | shares compounds with TPT1 inhibitor | recombinant caTPT1, RNase T1 coupled | inhibition, % at 5 µM | 74% of 2,400 active;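 active = inhibition above the primary screen limit, the mean inhibition of all tested compounds plus 3 SD, cut at about 25% in these data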
RNase T1 inh = RNase T1 inhibitors, counter-screen for TPT1 inhibitor project, biochemical, fluorescence polarization; inhibition, % at 5 µM; AID 2153, 2009; 83% of 2,400 active; RNase T1 cleavage, 1536-well; shares compounds with TPT1 inhibitor;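 active = inhibition above the solvent-only control well mean plus 3 SD, limit set per screening run, cut at about 23% in these data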;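 also: plate controls were DMSO wells with enzyme for no effect and wells without RNase T1 for full effect; inhibitors block cleavage so intact labeled substrate keeps polarization high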
IDE cell inh cf = human IDE inhibitors in live cells, confirmation, fluorescence polarization, HEK cells, FAbetaB substrate | shares compounds with IDE inh | FAbetaB cleavage | inhibition, % at 5.59 µM | 51% of 1,200 active | AID 435028, 2010;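 active = mean inhibition across triplicate wells above the cutoff set by the earlier primary insulin-degrading enzyme screen, cut at about 16% in these data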;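 also: 0% = DMSO wells and 100% = 60 µM reference IDE inhibitor Ii1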
HEK cytotox = cytotoxicity in HEK cells, cytotoxicity control for IDE inhibitor project, cell-based, luminescence; shares compounds with IDE inh; HEK293 cytotoxicity, ATP luminescence; inhibition, % at 5.59 µM; 28% of 1,200 active; AID 449730, 2010; in the data active = inhibition above about 22%;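 also: 0% = vehicle wells and 100% = reference cytotoxic drug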
Numbers without * were called inactive; x = no result shown; + = active, no number.

SMILES	IDE inh	proCasp3 act	TPT1 inhibitor	IDE cell activ	procasp7 counter	caTPT1 confirm	RNase T1 inh	IDE cell inh cf	HEK cytotox
COc1ccc(OC)c(/C=C2/Sc3ccccc3C2=O)c1	13	-23	111*	-62	-27	101*	102*	x	x
CC(=O)c1sc(NC(=O)C(C)C)nc1C	-1	-4	1	0	-1	x	x	x	x
COC(=O)[C@H]1[C@H]2C[C@@H]3c4[nH]c5cc(OC)ccc5c4CCN3C[C@H]2C[C@@H](OC(=O)c2ccc(N)cc2)[C@@H]1OC	1	-5	62*	4	0	86*	91*	x	x
O=C(N/N=C/c1c(O)ccc2ccccc12)c1ccc(CO)nc1	27*	4	82*	-27	-3	91*	93*	39*	73*
CCCC(=O)Nc1ccc2nc(SCC(=O)N3CCCC3)sc2c1	1	6	0	-9	6	x	x	x	x
COc1ccc(N2CC(C(=O)N3CCN(S(=O)(=O)c4ccc(F)c(F)c4)CC3)CC2=O)c(OC)c1 (stereo not drawn)	x	x	x	-9	x	x	x	x	x
COc1ccc(C(C)(C)C)cc1S(=O)(=O)n1ccnc1C	-5	9	-1	6	1	x	x	x	x
COc1cc(/C=C2\SC(=S)N(C(C(=O)O)c3ccccc3)C2=O)ccc1O (stereo not drawn)	64*	-15	27*	-105	-13	28*	41*	174*	6
Cc1cccc(/C=N/NC(=O)c2ccc(NC(=O)c3ccccc3Cl)cc2)n1	2	0	1	2	8	x	x	x	x
CCNC(=O)CSC1=N/C(=C\c2ccc(O)c(OCC)c2)C(=O)N1c1ccc(OC(F)F)cc1	70*	-3	90*	-56	-13	102*	97*	148*	9
COc1cc(CC(=O)N2CCN(C(=O)C3CCCO3)CC2)cc(OC)c1OC (stereo not drawn)	8	3	x	1	2	x	x	x	x
O=C1/C(=C/c2ccc(N3CCCC3)cc2)NC(=S)N1C1CC1	90*	-32	162*	-89	-30	169*	153*	120*	27*
COc1ccccc1/C=C/C(=O)OCC(=O)N1CCc2ccccc21	-5	4	x	7	-3	x	x	x	x
CN1CCN(C2=CC3=CC(=C(C#N)C#N)CCC3CC2)CC1 (stereo not drawn)	x	x	x	13	x	x	x	x	x
Cc1nnc(SC(C)C(=O)Nc2ccc(N3CCOCC3)cc2)n1Cc1ccccc1 (stereo not drawn)	x	x	x	4	x	x	x	x	x
O=C(/C=C/c1ccc(N2CCC(c3ccccc3)=N2)cc1)c1ccccc1	112*	-20	115*	x	-18	119*	114*	63*	15
COc1cc(/C=C2/SC(=S)N(Cc3ccccc3)C2=O)ccc1O	115*	-11	24*	-117	0	37*	46*	139*	20
CCN(CC)CCNc1ncnc2c1[nH]c1ccc(OC)cc12	-1	9	0	x	-3	x	x	x	x
COC(=O)Nc1ccc2c(c1)N(C(=O)CCCl)c1ccccc1S2	x	x	x	2	x	x	x	x	x
CCN(CC)c1ccc(C=C(c2nnnn2-c2ccccc2)c2nnnn2-c2ccccc2)cc1	32*	-9	69*	-23	-16	94*	104*	30*	17
N#C/C(=C/c1ccc(O)c(O)c1)C(=O)NCc1ccc(Cl)cc1	24*	-28	9	-32	-30	x	x	33*	9
COc1ccc(C(=O)c2ccccc2)c(OCC(=O)NC2CC2)c1	-1	3	-7	-2	-1	x	x	x	x
CCN(CC)CC(C)CNC(=O)CN1C(=O)CSc2ccc(S(=O)(=O)N3CCOCC3)cc21 (stereo not drawn)	1	1	1	2	3	x	x	x	x
COc1ccc(OC)c(NC(=O)COC(=O)C2CCCCC2)c1	7	5	x	-4	6	x	x	x	x
CN(C)c1ccc(/C=C(/C(=O)c2ccc(Cl)cc2Cl)n2cncn2)cc1	141*	-1	121*	-146	-21	132*	131*	162*	28*
SMILES	IDE inh	proCasp3 act	TPT1 inhibitor	IDE cell activ	procasp7 counter	caTPT1 confirm	RNase T1 inh	IDE cell inh cf	HEK cytotox
CC(C)NC(=S)N/N=C/c1c[nH]c2ccccc12	-2	2	1	2	10	x	x	x	x
CCOc1ccccc1N(CC(=O)NC1CCCC1)C(=O)CNC(=O)c1cccs1	-4	-3	-2	3	14	x	x	x	x
CCN(CC)c1ccc(/C=C(\C#N)C(=O)c2ccc(Br)cc2)cc1	68*	-4	137*	-176	8	104*	103*	51*	21
COc1ccc(-[n+]2c(C)cc(/C=C3\Sc4ccccc4N3C)cc2C)cc1	72*	-31	91*	-65	-30	123*	128*	105*	111*
CCN(CC)c1ccc(/C=N/NC(=O)c2cccc(S(=O)(=O)N3CCOCC3)c2)c(O)c1	22*	18	41*	-27	-2	58*	67*	37*	85*
Cc1ccc(OCCn2c(=S)[nH]c3ccccc32)c(C(C)C)c1	-4	-1	2	1	4	x	x	x	x
CC(C)=C(C#N)c1nc2ccccc2s1	38*	-2	25*	-5	-10	8	9	-3	16
COC1=CC(=Cc2c(N)n3nc(CC(=O)N4CCCCC4)sc3nc2=O)C=C(OC)C1=O	41*	-5	31*	-79	6	112*	110*	26*	5
Cc1nc2ccc(NC(=O)c3cc(S(=O)(=O)N(C)c4ccccc4)ccc3Cl)cc2s1	5	-8	16	1	9	x	x	x	x
